Hits are enriched below; roughly 4.7% of the tested compounds scored in any of these assays.
IMP-1 inh = inhibitors of Pseudomonas aeruginosa IMP-1 metallo-beta-lactamase; purified IMP-1, nitrocefin hydrolysis, epi-absorbance fluorescence; inhibition, % at 5.6 µM; 0.45% of 290,000 active; AID 1556;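 active = inhibition above the mean plus 3 SD of all compounds in the same screening run, cut at about 4.5% in these data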;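 note: 0% = IMP-1 with DMSO and 100% = DMSO wells lacking enzyme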
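System: purified recombinant IMP-1 beta-lactamase. Medium: Zinc- and detergent-supplemented HEPES buffer, pH 7.1. Compound: one 5.6 µM dose […]. Schedule: 15 min preincubation plus 25 min reaction at 25 °C. Technique: Epi-absorbance fluorescence, 480 nm excitation, 530 nm emission.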
VIM-2 inh = blocks Pseudomonas aeruginosa VIM-2 metallo-beta-lactamase; AID 1527; 0.89% of 290,000 active; purified VIM-2, nitrocefin hydrolysis, epi-absorbance fluorescence; inhibition, % at 5.6 µM;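 active = inhibition above the mean of all tested compounds plus 3 SD, cutoff set per screening run, cut at about 7.5% in these data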;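 note: red hydrolysis product quenches plate fluorescence so inhibitors raise well fluorescence; 0% = enzyme with DMSO and 100% = DMSO without enzyme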
Mdm2 MdmX PPI = disrupts the human Mdm2-MdmX interaction; O15151+Q00987; SaOS-2 split-luciferase Mdm2/MdmX complementation, luminescence; inhibition, % at 8 µM; 3% of 330,000 active; AID 485346;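 active = inhibition of at least 50% at 8 µM in the primary screen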
Target sequence (O15151 whole entry, looked up): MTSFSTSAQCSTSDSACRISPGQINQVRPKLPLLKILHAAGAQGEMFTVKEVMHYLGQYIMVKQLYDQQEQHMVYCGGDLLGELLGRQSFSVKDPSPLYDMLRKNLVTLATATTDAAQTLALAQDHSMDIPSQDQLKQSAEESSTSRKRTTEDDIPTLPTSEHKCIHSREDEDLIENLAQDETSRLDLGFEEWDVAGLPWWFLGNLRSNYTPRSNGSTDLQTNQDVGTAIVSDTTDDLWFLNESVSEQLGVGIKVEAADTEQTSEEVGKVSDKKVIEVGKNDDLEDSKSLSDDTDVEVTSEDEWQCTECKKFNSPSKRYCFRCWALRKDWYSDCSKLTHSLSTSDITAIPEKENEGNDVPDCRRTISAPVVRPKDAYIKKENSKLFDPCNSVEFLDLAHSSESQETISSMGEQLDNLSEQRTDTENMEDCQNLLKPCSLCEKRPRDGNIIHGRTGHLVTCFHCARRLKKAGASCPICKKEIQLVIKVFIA
Target sequence (Q00987 whole entry, looked up): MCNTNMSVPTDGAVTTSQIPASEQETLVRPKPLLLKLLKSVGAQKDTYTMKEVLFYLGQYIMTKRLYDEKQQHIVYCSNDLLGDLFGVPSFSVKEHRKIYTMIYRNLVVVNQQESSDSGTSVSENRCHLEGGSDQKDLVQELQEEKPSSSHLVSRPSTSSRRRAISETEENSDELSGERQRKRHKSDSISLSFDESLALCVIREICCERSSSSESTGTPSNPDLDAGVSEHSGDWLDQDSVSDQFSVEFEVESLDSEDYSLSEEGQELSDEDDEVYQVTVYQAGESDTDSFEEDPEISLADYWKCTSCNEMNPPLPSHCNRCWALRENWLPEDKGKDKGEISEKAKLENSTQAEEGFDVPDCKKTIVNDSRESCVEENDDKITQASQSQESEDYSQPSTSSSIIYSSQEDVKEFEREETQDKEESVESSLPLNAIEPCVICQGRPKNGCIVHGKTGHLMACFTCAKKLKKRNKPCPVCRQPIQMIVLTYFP
aSyn 5UTR inh = MLPCN primary screen, SNCA 5' untranslated region; alpha-synuclein 5'UTR reporter, inhibitor activity; inhibition, % (tested at 7.5 µM); 0.82% of 300,000 active; AID 1813; in the data active = inhibition above about 60%;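 note: H4 neuroglioblastoma cells stably carrying SNCA 5'UTR luciferase fusion; 0% = DMSO wells and 100% = positive control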
697 NFkB inh = lowers PMA/ionomycin-induced NF-kB signal in 697 B cells; 697 B-cell NF-kB luciferase reporter, 16 h; inhibition, % at 4 µM; 0.33% of 330,000 active; in the data active = inhibition above about 35%
Jurkat NFkB inh = inhibitors of the PMA/ionomycin-induced NF-kB reporter in Jurkat cells | PMA/ionomycin-induced NF-kB luciferase reporter, luminescence | inhibition, % at 4 µM | 0.53% of 330,000 active | AID 435003; in the data active = inhibition above about 50%
Mdm2-MdmX conf = human Mdm2/MdmX binding inhibition, confirmed; shares compounds with Mdm2 MdmX PPI; luminescent assay; inhibition, % at 8 µM; 55% of 10,000 active; in the data active = inhibition above about 40%
Full FLuc ctr = counter-screen for Mdm2/MdmX inhibitors: full-length luciferase; 77% of 6,200 active; inhibition, % at 8 µM; shares compounds with Mdm2 MdmX PPI; SaOS-2 full-length luciferase counterscreen, luminescence;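 active = mean inhibition at 8 µM reaching about 37%, which flags the compound as non-specific, limit read from the data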;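 note: p53-null SaOS-2 cells with luciferase driven by a doxycycline-inducible promoter; compound on cells about two nights before reading with doxycycline added after day one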
* hit, by the source's call.

How did COc1ccc(-c2cc(-c3ccccc3)nc(SCC(=O)Nc3nccs3)c2C#N)cc1 do in these assays?
IMP-1 inh: -3; VIM-2 inh: -2; Mdm2 MdmX PPI: 75*; aSyn 5UTR inh: -12; 697 NFkB inh: -4; Jurkat NFkB inh: -4; Mdm2-MdmX conf: 14

What do the screens show for `N#CCSc1ccccc1NC(=O)COC(=O)CCN1C(=O)C2CC=CCC2C1=O` (configuration not stated)?
Mdm2 MdmX PPI: -3; 697 NFkB inh: 4; Jurkat NFkB inh: -8

Results for Cc1ccc2nc3c(cc(C(=O)NCCc4ccccc4)c(=N)n3CCN3CCOCC3)c(=O)n2c1 ?
IMP-1 inh: -4; VIM-2 inh: 0; Mdm2 MdmX PPI: 6; aSyn 5UTR inh: -32; 697 NFkB inh: -2; Jurkat NFkB inh: -8

What do the screens show for `CCOC(=O)/C(C#N)=C/Nc1ccsc1C(C)=O`?
IMP-1 inh: -3; VIM-2 inh: 0; Mdm2 MdmX PPI: 9; aSyn 5UTR inh: -16; 697 NFkB inh: 10; Jurkat NFkB inh: -7

How did COc1cc(/C=N/NC(=O)c2cccc([N+](=O)[O-])c2)ccc1OCc1ccccc1 do in these assays?
IMP-1 inh: 0; VIM-2 inh: -3; Mdm2 MdmX PPI: -1; aSyn 5UTR inh: -135; 697 NFkB inh: -5; Jurkat NFkB inh: -59

What do the screens show for `CN(C)C(=O)CCc1ccc2c3c([nH]c2c1)[C@]1(CCC2CCCC2)[C@@H](C(=O)N2CCOCC2)C[C@H](CC(=O)NCC24CC5CC(CC(C5)C2)C4)C(=O)N1CC3`?
Mdm2 MdmX PPI: 70*; 697 NFkB inh: -13; Mdm2-MdmX conf: 63*; Full FLuc ctr: 44*

Results for CCN(CC)S(=O)(=O)c1ccc(N/N=C/c2cc(OC)c(OC)cc2OC)nc1 ?
IMP-1 inh: -5; VIM-2 inh: -4; Mdm2 MdmX PPI: 21; aSyn 5UTR inh: -10; 697 NFkB inh: -2; Jurkat NFkB inh: 3

What do the screens show for `Cc1ccc(-c2nc3cnccn3c2Nc2ccc3c(c2)OCO3)cc1`?
IMP-1 inh: -4; VIM-2 inh: -3; Mdm2 MdmX PPI: 6; aSyn 5UTR inh: 35; 697 NFkB inh: -49; Jurkat NFkB inh: 2

How did CC(=O)c1c(C)[nH]c(C(=O)N2CCN(c3ccc(F)cc3)CC2)c1C do in these assays?
IMP-1 inh: -2; VIM-2 inh: -2; Mdm2 MdmX PPI: 26; aSyn 5UTR inh: 19; 697 NFkB inh: -1; Jurkat NFkB inh: -10

What do the screens show for `COc1ccc(-c2noc3c2-c2nc(-c4ccccc4F)sc2CC3)cc1`?
IMP-1 inh: -2; VIM-2 inh: -3; Mdm2 MdmX PPI: -3; aSyn 5UTR inh: -22; 697 NFkB inh: -7; Jurkat NFkB inh: -26

Results for CC(CCCC(C)(C)O)NC(=O)c1ccc2oc(CCc3ccccc3)nc2c1 (configuration not stated) ?
IMP-1 inh: 0; VIM-2 inh: -1; Mdm2 MdmX PPI: -6; aSyn 5UTR inh: -9; 697 NFkB inh: -13; Jurkat NFkB inh: -1

How did O=C(N/N=C/c1ccccn1)c1cc(C2CC2)nc2ccccc12 do in these assays?
IMP-1 inh: -8; VIM-2 inh: -3; Mdm2 MdmX PPI: -8; aSyn 5UTR inh: 8; 697 NFkB inh: 0; Jurkat NFkB inh: -7

What do the screens show for `O=C(Nc1ccccc1N1CCOCC1)c1cc(-c2ccncc2)nc2ccccc12`?
IMP-1 inh: -2; VIM-2 inh: 0; Mdm2 MdmX PPI: 55*; aSyn 5UTR inh: -3; 697 NFkB inh: 19; Jurkat NFkB inh: 2; Mdm2-MdmX conf: 38; Full FLuc ctr: 82*

What do the screens show for `CSc1nc2c(c(=O)[nH]c(=O)n2C)n1Cc1ccc(Cl)cc1`?
IMP-1 inh: 0; VIM-2 inh: 0; Mdm2 MdmX PPI: 29; aSyn 5UTR inh: 32; 697 NFkB inh: -15; Jurkat NFkB inh: -4

Results for COc1ccc2nc(N/C(N)=N/C(=S)Nc3ccc(C)c(C)c3)nc(C)c2c1 ?
IMP-1 inh: -2; VIM-2 inh: -3; Mdm2 MdmX PPI: 56*; aSyn 5UTR inh: 19; 697 NFkB inh: -23; Jurkat NFkB inh: -9; Mdm2-MdmX conf: 53*; Full FLuc ctr: 56*

How did C/C(=N\NC(=O)c1ccccc1O)c1ccc(NC(=O)Cc2ccccc2)cc1 do in these assays?
IMP-1 inh: 2; VIM-2 inh: -7; Mdm2 MdmX PPI: 51*; aSyn 5UTR inh: -71; 697 NFkB inh: -77; Jurkat NFkB inh: -17; Mdm2-MdmX conf: 20

Results for CCN(CC)CC(=O)N1CCCC(N2CCN(c3cccc(C(F)(F)F)c3)CC2)C1 (configuration not stated) ?
IMP-1 inh: 0; VIM-2 inh: 0; Mdm2 MdmX PPI: 5; aSyn 5UTR inh: 1; 697 NFkB inh: -15; Jurkat NFkB inh: -8

How did COc1ccc(NS(=O)(=O)c2ccc3c(c2)NC(=O)CO3)c(OC)c1 do in these assays?
IMP-1 inh: -1; VIM-2 inh: -2; Mdm2 MdmX PPI: -7; aSyn 5UTR inh: -6; 697 NFkB inh: -12; Jurkat NFkB inh: -4

How did Cc1sc2nc(C(C)C)nc(SCC(=O)N3c4ccccc4CC3C)c2c1C (configuration not stated) do in these assays?
IMP-1 inh: -5; VIM-2 inh: -2; Mdm2 MdmX PPI: 56*; aSyn 5UTR inh: 35; 697 NFkB inh: -39; Jurkat NFkB inh: 2; Mdm2-MdmX conf: 27

What do the screens show for `O=C(Nc1ccc(C(=O)O)cc1)Nc1ccc([N+](=O)[O-])cc1`?
IMP-1 inh: -3; VIM-2 inh: -1; Mdm2 MdmX PPI: 18; aSyn 5UTR inh: -8; 697 NFkB inh: -2; Jurkat NFkB inh: 16

How did O=C(Nc1ccc(C(O)(C(F)(F)F)C(F)(F)F)cc1)c1ccc(Cl)c([N+](=O)[O-])c1 do in these assays?
IMP-1 inh: -3; VIM-2 inh: 1; Mdm2 MdmX PPI: 55*; aSyn 5UTR inh: -13; 697 NFkB inh: 0; Jurkat NFkB inh: -13; Mdm2-MdmX conf: 28

Results for O=C(Nc1ccc(N2CCOCC2)c(Cl)c1)c1cc(F)c(F)cc1Cl ?
IMP-1 inh: -4; VIM-2 inh: -3; Mdm2 MdmX PPI: 9; aSyn 5UTR inh: -64; 697 NFkB inh: -39; Jurkat NFkB inh: -19

How did COc1cccc(-c2c(-c3cc(OC)cc(OC)c3)n(C)c3ccc(-c4ccc(OC)nc4)cc23)c1 do in these assays?
Mdm2 MdmX PPI: 26; 697 NFkB inh: 13; Jurkat NFkB inh: -4

Results for C[C@@H]1CN([C@@H](C)CO)C(=O)Cc2cc(NC(=O)Nc3cccc4ccccc34)ccc2O[C@@H]1CN(C)Cc1ccc(C(F)(F)F)cc1 ?
Mdm2 MdmX PPI: 65*; 697 NFkB inh: 20; Jurkat NFkB inh: 10; Mdm2-MdmX conf: 31

Screens as filed in PubChem.
